Reference: ChEMBL document CHEMBL3425459, “Structure-activity studies in the development of a hydrazone based inhibitor of adipose-triglyceride lipase (ATGL)” (Bioorg Med Chem, 2015)
The source made the active and inactive calls. No cut-off for these calls is given here.

Assays:
[1] = molecular target: T1, Patatin-like phospholipase domain-containing protein 2 (Mus musculus, UniProt Q8BJ56); test: Inhibition of mouse recombinant ATGL expressed in African green monkey COS7 cells assessed as reduction in triglyceride hydrolase activity using radio-labelled triolein substrate incubated for 1 hr by liquid scintillation counting; format: cell-based, COS-7
T1 sequence (Q8BJ56 whole entry): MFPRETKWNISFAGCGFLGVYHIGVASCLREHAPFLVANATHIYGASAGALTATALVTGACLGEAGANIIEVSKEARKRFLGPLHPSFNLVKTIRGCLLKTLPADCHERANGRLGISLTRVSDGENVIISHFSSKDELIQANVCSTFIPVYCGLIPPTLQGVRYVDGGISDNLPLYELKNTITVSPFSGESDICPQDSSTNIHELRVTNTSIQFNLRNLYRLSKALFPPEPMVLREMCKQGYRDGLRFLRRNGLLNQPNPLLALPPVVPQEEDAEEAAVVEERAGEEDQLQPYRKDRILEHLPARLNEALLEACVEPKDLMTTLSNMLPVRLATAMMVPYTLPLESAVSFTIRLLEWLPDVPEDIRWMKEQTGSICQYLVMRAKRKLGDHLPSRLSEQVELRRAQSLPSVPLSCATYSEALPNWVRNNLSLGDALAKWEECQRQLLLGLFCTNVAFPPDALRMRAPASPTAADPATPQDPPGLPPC

[2] = molecular target: T2, Lipoprotein lipase (Homo sapiens) (UniProt P06858); test: Inhibition of lipoprotein lipase (unknown origin) at 100 uM incubated for 1 hr
T2 sequence (whole entry): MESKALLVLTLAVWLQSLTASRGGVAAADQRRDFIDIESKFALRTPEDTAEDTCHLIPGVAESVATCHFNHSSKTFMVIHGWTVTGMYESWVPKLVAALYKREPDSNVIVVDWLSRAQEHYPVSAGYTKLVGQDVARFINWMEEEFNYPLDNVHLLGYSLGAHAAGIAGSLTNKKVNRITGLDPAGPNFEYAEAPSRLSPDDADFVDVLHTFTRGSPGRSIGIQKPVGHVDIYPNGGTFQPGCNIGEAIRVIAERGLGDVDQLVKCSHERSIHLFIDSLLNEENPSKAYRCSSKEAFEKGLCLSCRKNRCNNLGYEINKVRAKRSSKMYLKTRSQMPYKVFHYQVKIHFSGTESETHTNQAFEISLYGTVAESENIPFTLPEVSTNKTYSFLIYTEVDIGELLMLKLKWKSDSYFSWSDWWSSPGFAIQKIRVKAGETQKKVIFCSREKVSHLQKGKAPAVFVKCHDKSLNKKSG
Summary of the method: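 Purified recombinant LPL (2 μl) was incubated with radiolabelled triolein emulsion, with or without inhibitor, for 1 h at 37 °C. The emulsion was prepared at 330 μM triolein with PC/PI in pH 7.0 phosphate and 5% BSA. Liberated fatty acids were extracted into the alkaline upper phase and quantified by liquid scintillation counting.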

Adipose tissue [3] = test: Inhibition of lipolysis in hormone-sensitive lipase knock out mouse white adipose tissue fat pads assessed as reduction in fatty acids release at 10 to 200 uM; format: functional, tissue-based
[4] = Toxicity in mouse AML-12 cells at 1 to 200 uM by Tox4 test; format: cell-based; details: aml-12, 200 µM
[5] = molecular target: T3, Monoglyceride lipase (Homo sapiens) (UniProt Q99685); test: Inhibition of monoglyceride lipase (unknown origin) at 100 uM incubated for 1 hr
T3 sequence (whole entry): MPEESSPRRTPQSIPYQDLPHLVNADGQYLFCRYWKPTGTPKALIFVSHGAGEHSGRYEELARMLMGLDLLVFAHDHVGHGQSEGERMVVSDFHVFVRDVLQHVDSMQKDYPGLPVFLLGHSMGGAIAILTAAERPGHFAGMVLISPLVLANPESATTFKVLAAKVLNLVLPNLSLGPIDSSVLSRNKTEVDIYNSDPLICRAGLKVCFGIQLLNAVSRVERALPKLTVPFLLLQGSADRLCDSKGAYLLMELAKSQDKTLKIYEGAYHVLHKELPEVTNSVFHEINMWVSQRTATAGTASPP

Adipose tissue [6] = test: Inhibition of lipolysis in adipose triglyceride lipase knock out mouse white adipose tissue fat pads assessed as reduction in fatty acids release at 10 to 200 uM; format: functional, tissue-based
Adipose tissue [7] = test: Inhibition of lipolysis in wild type mouse white adipose tissue fat pads assessed as reduction in fatty acids release at 10 to 200 uM; format: functional, tissue-based
[8] = molecular target: T4, Patatin-like phospholipase domain-containing protein 2 (Mus musculus) (UniProt Q8BJ56); test: Inhibition of mouse recombinant ATGL expressed in African green monkey COS7 cells assessed as reduction in triglyceride hydrolase activity at 200 uM using radio-labelled triolein substrate incubated for 1 hr by liquid scintillation counting; format: cell-based; details: COS-7
T4 sequence (whole entry): T1 sequence (Q8BJ56 whole entry)
Summary of the method: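 Lysate (20 μg protein) of COS-7 cells transfected with murine ATGL DNA, sonicated in pH 7.0 sucrose/EDTA/DTT/protease-inhibitor buffer and cleared at 1000×g. Mixed 1:1 with radiolabelled triolein emulsion (prepared at 330 μM, 40,000 cpm/nmol, PC/PI, 100 mM potassium phosphate pH 7.0, 5% FA-free BSA) ± 200 μM inhibitor for 1 h at 37 °C. Released FA counted by scintillation after methanol/chloroform/heptane extraction at pH 10.5.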

| Structure (SMILES) | IC50 [1] [µM] | other results |
| --- | --- | --- |
| Oc1ccc(/C=N/N2CCN(C3CCCCC3)CC2)c(O)c1 | > 200 |  |
| COc1ccc(C(=O)NN2CCN(c3ccccc3)CC2)cc1OC | > 200 |  |
| C(=N\N1CCN(c2ccccc2)CC1)/c1ccc2ccccc2c1 | > 200 |  |
| COc1cc(OC)c(OC)cc1/C=N/N1CCN(c2ccccc2)CC1 | > 200 |  |
| C(=N\N1CCN(c2ccccc2)CC1)/c1ccncc1 | 140 |  |
| Oc1ccc(/C=N/N2CCN(Cc3ccccc3)CC2)c(O)c1 | > 200 |  |
| CN(CCO)c1ccc(/C=N/N2CCN(c3ccccc3)CC2)cc1 | > 200 |  |
| Oc1ccc(/C=N/N2CCN(C3CCCC3)CC2)c(O)c1 | > 200 |  |
| Clc1ccc(/C=N/N2CCN(c3ccccc3)CC2)c(Cl)c1 | > 200 |  |
| CCC/C=C/C=N/N1CCN(c2ccccc2)CC1 | > 200 |  |
| Oc1ccc(CN2CCN(c3ccccc3)CC2)cc1O | > 200 |  |
| C(=N\N1CCN(c2ccccc2)CC1)/c1ccc2ccccc2n1 | > 200 |  |
| Oc1ccc(/C=N/N2CCN(c3ccccc3)CC2)c(O)c1 |  | inhibition [2]: inactive; inhibition (Adipose tissue [3]): Active; Activity [4]: Toxic; inhibition [5]: inactive; inhibition (Adipose tissue [6]): Active; inhibition (Adipose tissue [7]): Active |
| C(=N\N1CCN(c2ccccc2)CC1)/c1ccc2c(c1)OCCO2 | > 200 |  |
| C(=N\N1CCN(c2ccccc2)CC1)/c1ccccn1 | > 200 |  |
| Brc1ccccc1/C=N/N1CCN(c2ccccc2)CC1 | > 150 |  |
| COc1ccc(NC(=O)N2CCN(c3ccccc3)CC2)cc1OC | > 200 |  |
| Oc1cccc(/C=N/N2CCN(c3ccccc3)CC2)c1 | 70 |  |
| C(=N\N1CCN(c2ccccc2)CC1)/c1cccc2ccccc12 | 200 |  |
| Oc1ccc(/C=N/N2CCC(Cc3ccccc3)CC2)c(O)c1 | > 200 |  |
| CN(C)c1ccc(/C=N/N2CCN(c3ccccc3)CC2)cc1 | > 200 |  |
| Clc1ccc(/C=N/N2CCN(c3ccccc3)CC2)cc1Cl | > 200 |  |
| CCOC(=O)c1nn(-c2ccc(N(C)C)cc2)cc1O | 120 |  |

| Structure (SMILES) | IC50 [1] [µM] | other results |
| --- | --- | --- |
| C1=C(/C=N/N2CCN(c3ccccc3)CC2)CCCC1 | 130 |  |
| Oc1ccc(/C=N/N2CCCN(c3ccccc3)CC2)c(O)c1 | > 200 |  |
| N#Cc1ccccc1/C=N/N1CCN(c2ccccc2)CC1 | 120 | Efficacy [8]: 60% |
| COc1ccc(/C=N/N2CCN(c3ccccc3)CC2)cc1OC | 100 |  |
| C(=N\N1CCN(c2ccccc2)CC1)/c1ccc2c(c1)OCO2 | > 200 |  |
| Oc1ccc(/C=N/N2CCN(c3ccccc3)CC2)cc1 | 50 |  |
| O=[N+]([O-])c1ccccc1/C=N/N1CCN(c2ccccc2)CC1 | 180 |  |
| CCCOc1cccc(/C=N/N2CCN(c3ccccc3)CC2)c1 | > 200 | Efficacy [8]: 14% |
| COc1ccc(/C=N/N2CCN(c3ccccc3)CC2)cc1O | 80 |  |
| COc1cc(/C=N/N2CCN(c3ccccc3)CC2)cc(OC)c1OC | > 200 |  |
| Oc1ccc(/C=N/N2CCN(c3ccncc3)CC2)c(O)c1 | > 200 |  |
| Cc1cccc(N2CCN(/N=C/c3ccc(O)cc3O)CC2)c1 | > 200 |  |
| Oc1ccc(/C=N/N2CCN(c3ccccc3)CC2)cc1O |  | inhibition (Adipose tissue [3]): Active; inhibition (Adipose tissue [6]): Active; inhibition (Adipose tissue [7]): Active |
| CC(=O)Nc1ccc(/C=N/N2CCN(c3ccccc3)CC2)cc1 | > 200 |  |
| C(=N\N1CCN(c2ccccc2)CC1)/c1cccc(Oc2ccccc2)c1 | > 200 | Efficacy [8]: 24% |
| Oc1ccccc1/C=N/N1CCN(c2ccccc2)CC1 | 75 |  |
| Oc1ccc(/C=N/N2CCN(CCc3ccccc3)CC2)c(O)c1 | > 200 |  |
| CCCC/C=N/N1CCN(c2ccccc2)CC1 | > 200 |  |
| O=c1[nH]c2ccc(/C=N/N3CCN(c4ccccc4)CC3)cc2[nH]1 | > 200 |  |
| C(=N\N1CCN(c2ccccc2)CC1)/C1CCCCC1 | 200 |  |
| Cc1ccc(/C=N/N2CCN(c3ccccc3)CC2)cc1 | > 200 |  |
| COc1cc(/C=N/N2CCN(c3ccccc3)CC2)ccc1O | 60 |  |
| C(=N\N1CCN(c2ccccc2)CC1)/c1cccnc1 | > 200 |  |
